From PubChem
OX1R antag-1: OX1R (human) antagonism | O43613 | OX1R-expressing cells, FRET antagonist read-out | inhibition, % at 6.6 µM | 330,000 tested, 1.8% active; in the data active = inhibition mostly above about 38%, no sharp cut-off; inactive = mostly below about 40%;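 also: 0% = agonist challenge alone and 100% = reference antagonist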
Target sequence (O43613 whole entry, looked up): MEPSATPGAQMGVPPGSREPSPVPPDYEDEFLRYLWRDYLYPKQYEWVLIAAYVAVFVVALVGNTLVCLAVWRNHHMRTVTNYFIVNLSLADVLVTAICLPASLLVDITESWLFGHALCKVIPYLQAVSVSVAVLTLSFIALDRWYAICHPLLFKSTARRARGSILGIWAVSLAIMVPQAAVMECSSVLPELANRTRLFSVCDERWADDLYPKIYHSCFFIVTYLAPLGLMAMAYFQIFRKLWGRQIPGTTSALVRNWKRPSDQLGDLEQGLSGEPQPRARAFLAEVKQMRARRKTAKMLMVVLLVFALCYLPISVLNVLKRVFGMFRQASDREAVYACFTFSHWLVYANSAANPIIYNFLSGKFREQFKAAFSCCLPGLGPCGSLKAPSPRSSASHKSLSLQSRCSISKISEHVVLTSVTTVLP
CHO-K1 Ca PAM: M1 PAM counterscreen hit in parental CHO-K1 cells; activation, % at 3 µM; 360,000 tested, 0.02% active; ATP EC20, Fluo-8 calcium fluorescence; 0% at ATP EC20, 100% at ATP max; AID 602247;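 active = activation above the run cutoff, the mean activation of all test compounds plus 3 SD, cut at about 40% in these data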;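 also: peak over basal fluorescence ratio in a 140 s read after ATP addition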
CHO parental Ca: counter-screen: ATP calcium response change in parental CHO cells. inhibition, % at 5.6 µM. 330,000 tested, 0.63% active. parental CHO-K1, ATP-induced calcium, Fluo-8 fluorescence. AID 463079;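 active = inhibition above that plate's mean sample inhibition plus 3 SD, cut at about 26% in these data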;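 also: 0% = ATP-challenged DMSO wells and 100% = DMSO wells without ATP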
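Material: parental CHO cells / Compound: single nominal dose of 5.6 µM per compound / Signal: Fluo-8 fluorescence / Replicates: singlicate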
CHO-K1 Ca antag: counter-screen for M1 antagonists: effect in parental CHO-K1 cells; ATP-induced calcium, Fluo-8 fluorescence; 360,000 tested, 0.6% active; AID 602250; inhibition, % at 3 µM;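 active = inhibition above a per-plate cutoff, the plate's mean sample inhibition plus 3 SD, cut at about 24% in these data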;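 also: 0% = DMSO plus EC80 ATP and 100% = DMSO alone without ATP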
OX1R antag-2: antagonists of human orexin 1 receptor; 330,000 tested, 0.43% active; CHO/OX1R cells, Fluo-8 calcium fluorescence, orexin A; O43613; inhibition, % at 5 µM;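 active = inhibition above its plate's threshold, mean inhibition of all tested compounds on the plate plus 3 SD, cut at about 37% in these data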;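 also: 0% = orexin A challenge wells and 100% = SB-334867-A antagonist wells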
CHO-K1 Ca ag: counter-screen for M1 agonists: effect in parental CHO-K1 cells. Fluo-8 calcium fluorescence; scaled to maximal ATP response, vehicle zero. AID 602248. activation, % at 3 µM. 360,000 tested, 0.48% active; in the data active = activation above about 15%;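 also: untransfected CHO-K1 host cells lacking M1 receptor as counterscreen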
Active calls of the source: *. Hits are enriched below; roughly 2.9% of the tested compounds scored in any of these assays.

Screening Cc1ccccc1-n1nnnc1SCC(C)C returned OX1R antag-1 17.1, CHO-K1 Ca PAM 10.8, CHO parental Ca -13.1, CHO-K1 Ca antag -4.9, OX1R antag-2 -23.5 and CHO-K1 Ca ag -0.3.
COc1ccc(NC(=O)c2cc(-c3cc(Cl)ccc3O)n[nH]2)c(OC)c1 was read as OX1R antag-1 42.3*, CHO-K1 Ca PAM -12.0, CHO parental Ca -24.0, CHO-K1 Ca antag -5.6, OX1R antag-2 20.4 and CHO-K1 Ca ag 1.2.
Screening COc1ccc(CCN(C)C(=O)c2cc(-c3ccccc3)nc3ccc(C)cc23)cc1OC returned OX1R antag-1 70.3*, CHO-K1 Ca PAM -21.6, CHO parental Ca -22.4, CHO-K1 Ca antag 1.5, OX1R antag-2 -10.6 and CHO-K1 Ca ag 3.0.
`Cc1ccnc(NC(=O)c2ccc3[nH]c(=O)c(=O)[nH]c3c2)c1` gave OX1R antag-1 -2.7, CHO-K1 Ca PAM 24.2, CHO parental Ca 1.1, CHO-K1 Ca antag -16.3, OX1R antag-2 -5.5 and CHO-K1 Ca ag 2.3.
`CN(Cc1ccccc1)C(=O)c1cccc(NC(=O)Cc2ccc(NC(=O)C3CCN(C(=O)C4CCCCC4)CC3)cc2)c1` gave CHO-K1 Ca PAM 22.1, CHO-K1 Ca antag -14.7 and CHO-K1 Ca ag 0.5.
Cc1cc(C(=O)CSc2nc3ccccc3o2)c(C)n1CC1CCCO1 (stereo not drawn) was read as OX1R antag-1 64.3, CHO-K1 Ca PAM 2.8, CHO parental Ca 32.0, CHO-K1 Ca antag -7.0, OX1R antag-2 39.3* and CHO-K1 Ca ag 3.5.
Screening CC(=O)Nc1cc2nc(C)n(Cc3ccccc3[N+](=O)[O-])c2nc1C returned OX1R antag-1 11.5, CHO-K1 Ca PAM 10.0, CHO parental Ca 2.2, CHO-K1 Ca antag -10.3, OX1R antag-2 3.1 and CHO-K1 Ca ag 0.5.
`O=C(Cc1ccc2c(c1)OCCO2)Nc1cc(Cl)ccc1N1CCOCC1` gave CHO-K1 Ca PAM -21.7, CHO-K1 Ca antag 11.8 and CHO-K1 Ca ag 0.3.
Screening COc1ccc(NS(=O)(=O)c2cccc(C(=O)N3CCN(S(=O)(=O)c4ccccc4)CC3)c2)cc1 returned CHO-K1 Ca PAM 4.3, CHO-K1 Ca antag -16.0 and CHO-K1 Ca ag 7.4.
`COc1ccc(OCC(=O)Nc2ccccc2C(=O)N2CCOCC2)cc1` gave OX1R antag-1 21.3, CHO-K1 Ca PAM 4.4, CHO parental Ca -5.4, CHO-K1 Ca antag 4.3, OX1R antag-2 -11.8 and CHO-K1 Ca ag 17.1*.
CCN(CC)S(=O)(=O)c1cccc(NC(=O)/C=C/c2ccc([N+](=O)[O-])cc2)c1 was read as OX1R antag-1 14.3, CHO-K1 Ca PAM 9.4, CHO parental Ca 1.7, CHO-K1 Ca antag -3.7, OX1R antag-2 -0.1 and CHO-K1 Ca ag 8.3.
For Cc1ccccc1S(=O)(=O)N1[C@@H](c2ccccc2)C(C(=O)O)=CC[C@H]1c1ccc(Cl)cc1 the results were OX1R antag-1 76.0*, CHO-K1 Ca PAM 24.2, CHO parental Ca -20.2, CHO-K1 Ca antag -13.6, OX1R antag-2 7.1 and CHO-K1 Ca ag -0.5.
`Cc1ccc(-c2nc3cccnc3s2)cc1NS(=O)(=O)c1cccs1` gave OX1R antag-1 40.6*, CHO-K1 Ca PAM 22.9, CHO parental Ca -14.3, CHO-K1 Ca antag -5.2, OX1R antag-2 -13.6 and CHO-K1 Ca ag 2.3.
COc1cccc(C(CC(=O)Nc2cccc3ccccc23)NC(=O)c2ccccc2)c1 (stereo not drawn) was read as OX1R antag-1 34.8*, CHO-K1 Ca PAM -10.7, CHO parental Ca -2.4, CHO-K1 Ca antag -6.1, OX1R antag-2 -15.1 and CHO-K1 Ca ag 0.1.
For CCN(CC)C(=O)CN1C(=O)c2cccc3cccc(c23)C1=O the results were OX1R antag-1 69.0*, CHO-K1 Ca PAM -12.2, CHO parental Ca 0.9, CHO-K1 Ca antag 21.0, OX1R antag-2 -14.2 and CHO-K1 Ca ag 2.8.
For O=C(NN=C1CCCCCCC1)c1ccc2ccccc2n1 the results were OX1R antag-1 56.3*, CHO-K1 Ca PAM 14.1, CHO parental Ca -17.8, CHO-K1 Ca antag -5.0, OX1R antag-2 -1.9 and CHO-K1 Ca ag 0.2.
Screening COc1ccc(NC(=S)c2ccncc2)cc1 returned OX1R antag-1 16.0, CHO-K1 Ca PAM 3.5, CHO parental Ca -8.1, CHO-K1 Ca antag -8.8, OX1R antag-2 -11.5 and CHO-K1 Ca ag 2.6.
`COc1ccc(/C=C/C(=O)c2ccc(OC)cc2OC)c(OC)c1` gave OX1R antag-1 51.2*, CHO-K1 Ca PAM -1.9, CHO parental Ca 2.6, CHO-K1 Ca antag 6.7, OX1R antag-2 -15.7 and CHO-K1 Ca ag 0.2.
